Columns and labels:
Influenza A virus [1] = assay: Antiviral activity against influenza virus H3N2 infected in dog MDCK cells assessed as inhibition of virus-induced cytopathogenic effect incubated for 3 to 7 days by MTS assay; type: functional, organism-based
Influenza B virus = assay: Antiviral activity against influenza B virus infected in dog MDCK cells assessed as inhibition of virus-induced cytopathogenic effect incubated for 3 to 7 days by MTS assay; type: functional, organism-based
Sindbis virus = assay: Antiviral activity against Sindbis virus infected in human Huh-7 cells assessed as inhibition of virus-induced cytopathogenic effect incubated for 3 to 7 days by MTS assay; type: functional, organism-based
Huh-7 = assay: Cytotoxicity against human Huh-7 cells assessed as inhibition of cell growth incubated for 72 hrs by CellTiter96 Aqueous One Solution cell proliferation assay; type: functional
Yellow fever virus = assay: Antiviral activity against Yellow fever virus 17D infected in human Huh-7 cells assessed as inhibition of virus-induced cytopathogenic effect incubated for 3 to 7 days by MTS assay; type: functional, organism-based
K562 = assay: Antiproliferative activity against human K562 cells assessed as inhibition of cell growth incubated for 72 hrs by CellTiter96 Aqueous One Solution cell proliferation assay; type: functional, cell-based; conditions: K562, 72 h
Human alphaherpesvirus 1 = assay: Antiviral activity against HSV-1 KOS infected in human HEL 299 cells assessed as inhibition of virus-induced cytopathogenic effect incubated for 3 to 7 days by MTS assay; type: functional, organism-based; conditions: Human alphaherpesvirus 1, KOS
[2] = Antiproliferative activity against human DND41 cells assessed as inhibition of cell growth incubated for 72 hrs by CellTiter96 Aqueous One Solution cell proliferation assay; type: functional, cell-based; conditions: DND41, 72 h
[3] = Cytotoxicity against human HEL 299 cells assessed as inhibition of cell growth incubated for 72 hrs by CellTiter96 Aqueous One Solution cell proliferation assay; type: toxicity, cell-based
[4] = tested on: Respiratory syncytial virus; assay: Antiviral activity against RSV infected in human HEL 299 cells assessed as inhibition of virus-induced cytopathogenic effect incubated for 3 to 7 days by MTS assay; type: functional, organism-based
Human coronavirus OC43 = assay: Antiviral activity against HCoV-OC43 infected in human HEL 299 cells assessed as inhibition of virus-induced cytopathogenic effect incubated for 3 to 7 days by MTS assay; type: functional, organism-based; conditions: Betacoronavirus 1, HEL 299
[5] = Antiviral activity against HCoV-NL63 infected in human Huh-7 cells assessed as inhibition of virus-induced cytopathogenic effect incubated for 3 to 7 days by MTS assay; type: functional, cell-based; conditions: Human coronavirus NL63, Huh-7
Zika virus = assay: Antiviral activity against Zika virus Mr776 infected in human Huh-7 cells assessed as inhibition of virus-induced cytopathogenic effect incubated for 3 to 7 days by MTS assay; type: functional, organism-based; conditions: Mr776, Huh-7
Influenza A virus [6] = assay: Antiviral activity against influenza virus H1N1 infected in dog MDCK cells assessed as inhibition of virus-induced cytopathogenic effect incubated for 3 to 7 days by MTS assay; type: functional, organism-based
[7] = Drug localization in nucleolus of human HEp-2 cells at 10 uM incubated for 3 hrs by confocal microscopy analysis; type: ADME, subcellular; conditions: hep-2, 3 h
How it was run: (§1)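 Compound autofluorescence was imaged by fluorescence microscopy in Hep-2 cells (ATCC CCL-23). Cells were given 10 μM and incubated for 3 hours to allow cellular uptake before imaging. Localization to subcellular compartments was judged from the fluorescence pattern.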

[8] = Cytotoxicity against human PBMC cells assessed as reduction in cell viability at 0.006 to 4 uM measured after 72 hrs by CellTiter96 Aqueous One Solution cell proliferation assay; type: toxicity, cell-based; conditions: dose 0.006-4 µM
[9] = Drug localization in nuclear membrane of human HEp-2 cells at 10 uM incubated for 3 hrs by confocal microscopy analysis; type: ADME, cell membranes; conditions: hep-2, 3 h; how it was run: as §1
[10] = Antioxidant activity assessed as DPPH radical scavenging activity incubated for 5 mins by absorbance based microplate reader analysis; type: functional
How it was run: (§2)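 Pure compounds tested in three colorimetric antioxidant assays, each run alongside the reference BHT. […] ABTS: direct reaction with ABTS•+ radical cation, reported as IC50. DPPH: scavenging of the stable DPPH radical by proton or electron donation, reported as IC50. FRAP: reducing power, expressed as mmolFe2+/mmolC.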

HL-60 = assay: Antiproliferative activity against human HL-60 cells assessed as inhibition of cell growth incubated for 72 hrs by CellTiter96 Aqueous One Solution cell proliferation assay; type: functional, cell-based; conditions: HL-60, 72 h
CAPAN-1 = assay: Antiproliferative activity against human CAPAN-1 cells assessed as inhibition of cell growth incubated for 72 hrs by CellTiter96 Aqueous One Solution cell proliferation assay; type: functional, cell-based; conditions: CAPAN-1, 72 h
Z-138 = assay: Antiproliferative activity against human Z138 cells assessed as inhibition of cell growth incubated for 72 hrs by CellTiter96 Aqueous One Solution cell proliferation assay; type: functional, cell-based; conditions: Z-138, 72 h
NCI-H460 = assay: Antiproliferative activity against human NCI-H460 cells assessed as inhibition of cell growth incubated for 72 hrs by CellTiter96 Aqueous One Solution cell proliferation assay; type: functional, cell-based; conditions: NCI-H460, 72 h
LN-229 = assay: Antiproliferative activity against human LN-229 cells assessed as inhibition of cell growth incubated for 72 hrs by CellTiter96 Aqueous One Solution cell proliferation assay; type: functional, cell-based; conditions: LN-229, 72 h
[11] = Cytotoxicity against human PBMC cells assessed as reduction in cell viability measured after 72 hrs by CellTiter96 Aqueous One Solution cell proliferation assay; type: toxicity, cell-based
How it was run: (§3)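 Normal peripheral blood mononuclear cells from healthy donors were exposed to compound for 72 hours, at concentrations up to a highest dose of 100 μM. Viability is given as a percentage of untreated PBMC control.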

[12] = Antioxidant activity assessed as reduction of Fe3+ complex to Fe2+ analogue by measuring mmolFe2+/mmolc by FRAP assay; type: functional; how it was run: as §2
[13] = Antioxidant activity assessed as ABTS radical scavenging activity incubated for 5 mins by absorbance based microplate reader analysis; type: functional; how it was run: as §2
[14] = Cytotoxicity against dog MDCK cells assessed as inhibition of cell growth incubated for 72 hrs by CellTiter96 Aqueous One Solution cell proliferation assay; type: toxicity, cell-based, Canis lupus familiaris
[15] = Cytotoxicity against human PBMC cells assessed as reduction in cell viability at 20 uM measured after 72 hrs by CellTiter96 Aqueous One Solution cell proliferation assay; type: toxicity, cell-based; how it was run: as §3
Human coronavirus 229E = assay: Antiviral activity against HCoV-229E infected in human HEL 299 cells assessed as inhibition of virus-induced cytopathogenic effect incubated for 3 to 7 days by MTS assay; type: functional, organism-based
[16] = Drug localization in cytoplasm of human HEp-2 cells at 10 uM incubated for 3 hrs by confocal microscopy analysis; type: ADME, subcellular; conditions: hep-2, 3 h; how it was run: as §1

Structure (SMILES) | EC50 (Influenza A virus [1]) [µM] | EC50 (Influenza B virus) [µM] | EC50 (Sindbis virus) [µM] | CC50 (Huh-7) [µM] | EC50 (Yellow fever virus) [µM] | IC50 (K562) [µM] | EC50 (Human alphaherpesvirus 1) [µM] | IC50 [2] [µM] | CC50 at 72 h [3] [µM] | EC50 [4] [µM] | EC50 (Human coronavirus OC43) [µM] | EC50 [5] [µM] | EC50 (Zika virus) [µM] | EC50 (Influenza A virus [6]) [µM] | Drug uptake [7] | Activity [8] [%] | Drug uptake [9] | IC50 (HL-60) [µM] | IC50 (CAPAN-1) [µM] | IC50 (Z-138) [µM] | also measured
CCN(CC)c1ccc2cc(-c3nc4cc(C5=NCCN5)ccc4[nH]3)c(=O)oc2c1.Cl | > 100 | > 100 | > 100 | < 0.8 | > 100 | 1.9 | > 100 | 0.3 | 5.1 | > 100 | > 100 | > 100 | > 100 | > 100 | Active | > 80 | Active | 2.1 | 1.7 | 1.5 | IC50 [10]: 140 µM; IC50 (NCI-H460): 1.8 µM; IC50 (LN-229): 1.4 µM; IC50 at 72 h [11]: 1.6 µM; Activity [12]: 28.4 mmol/mmol; IC50 [13]: 170 µM; CC50 at 72 h [14]: < 0.8 µM; Activity [15]: 60%; EC50 (Human coronavirus 229E): > 100 µM
CCN(CC)c1ccc2cc(-c3nc4ccc(C5=NCCCN5)cc4s3)c(=O)oc2c1.Cl | > 100 | > 100 | > 100 | 1.8 | > 100 | > 100 | 25.5 | 1.3 | > 100 | 43.4 | 28.9 | > 100 | > 100 | > 100 | Active | > 80 | Active | > 100 | 2 | 1.5 | IC50 (NCI-H460): > 100 µM; IC50 (LN-229): 1.8 µM; IC50 at 72 h [11]: 1.7 µM; Activity [12]: 3.29 mmol/mmol; Drug uptake [16]: Active; IC50 [13]: 980 µM; CC50 at 72 h [14]: 4.2 µM; EC50 (Human coronavirus 229E): 33 µM

Source: ChEMBL document CHEMBL5257157, “Biological evaluation of novel amidino substituted coumarin-benzazole hybrids as promising therapeutic agents” (RSC Med Chem, 2023)
